ChEMBL document CHEMBL4190234, “Design, synthesis and anticancer activity of new monastrol analogues bearing 1,3,4-oxadiazole moiety” (Eur J Med Chem, 2017)

Columns and labels:
Assay type in all cases: functional
CCRF-CEM = test: Growth inhibition of human CCRF-CEM cells at 10 uM incubated for 48 hrs by sulforhodamine B assay relative to control; conditions: read-out: GI
Procedure, shortened: (§1)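 Single-dose screen at 10 μM final: cells in RPMI 1640, 5% FBS, 2 mM L-glutamine, plated 5,000–40,000/well, preincubated 24 h at 37°C, 5% CO2; drug 48 h; adherent cells fixed with 10% TCA, suspension cells with 16% TCA; SRB stain, absorbance 515 nm; percentage growth versus untreated control, with time-zero plates.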

HL-60(TB) = test: Growth inhibition of human HL-60(TB) cells at 10 uM incubated for 48 hrs by sulforhodamine B assay relative to control; conditions: HL-60, 48 h, read-out: GI
Procedure, shortened: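 Single dose of 10 µM in the NCI ~60-line panel. Cells grown in RPMI 1640 with 5% FBS and 2 mM L-glutamine, plated and pre-incubated 24 h, then exposed 48 h at 37°C under 5% CO2. Suspension cells fixed with TCA (16% final) and stained with sulforhodamine B, A515 read. Reported as percent growth versus untreated control and as GI%.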

MOLT-4 = test: Growth inhibition of human MOLT4 cells at 10 uM incubated for 48 hrs by sulforhodamine B assay relative to control; conditions: MOLT-4, 48 h, read-out: GI; procedure, shortened: as §1
HOP-92 = test: Growth inhibition of human HOP92 cells at 10 uM incubated for 48 hrs by sulforhodamine B assay relative to control; conditions: HOP-92, 48 h, read-out: GI; procedure, shortened: as §1
NCI-H322M = test: Growth inhibition of human NCI-H322M cells at 10 uM incubated for 48 hrs by sulforhodamine B assay relative to control; conditions: read-out: GI; procedure, shortened: as §1
NCI-H460 = test: Growth inhibition of human NCI-H460 cells at 10 uM incubated for 48 hrs by sulforhodamine B assay relative to control; conditions: NCI-H460, 48 h, read-out: GI; procedure, shortened: as §1
NCI-H522 = test: Growth inhibition of human NCI-H522 cells at 10 uM incubated for 48 hrs by sulforhodamine B assay relative to control; conditions: NCI-H522, 48 h, read-out: GI; procedure, shortened: as §1
COLO 205 = test: Growth inhibition of human COLO205 cells at 10 uM incubated for 48 hrs by sulforhodamine B assay relative to control; conditions: COLO 205, 48 h, read-out: GI; procedure, shortened: as §1
HCC 2998 = test: Growth inhibition of human HCC2998 cells at 10 uM incubated for 48 hrs by sulforhodamine B assay relative to control; conditions: HCC 2998, 48 h, read-out: GI; procedure, shortened: as §1
HCT-116 = test: Growth inhibition of human HCT116 cells at 10 uM incubated for 48 hrs by sulforhodamine B assay relative to control; conditions: HCT-116, 48 h, read-out: GI; procedure, shortened: as §1
HCT-15 = test: Growth inhibition of human HCT15 cells at 10 uM incubated for 48 hrs by sulforhodamine B assay relative to control; conditions: HCT-15, 48 h, read-out: GI; procedure, shortened: as §1
HT-29 = test: Growth inhibition of human HT-29 cells at 10 uM incubated for 48 hrs by sulforhodamine B assay relative to control; conditions: HT-29, 48 h, read-out: GI; procedure, shortened: as §1
KM12 = test: Growth inhibition of human KM12 cells at 10 uM incubated for 48 hrs by sulforhodamine B assay relative to control; conditions: KM12, 48 h, read-out: GI; procedure, shortened: as §1
SF-268 = test: Growth inhibition of human SF268 cells at 10 uM incubated for 48 hrs by sulforhodamine B assay relative to control; conditions: SF-268, 48 h, read-out: GI
Procedure, shortened: (§2)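 NCI single-dose screen: cells grown in RPMI 1640 with 5% FBS and 2 mM L-glutamine, plated at 5,000–40,000 cells/well and preincubated 24 h at 37 °C, 5% CO2. Compounds taken from DMSO stock and tested at final 10 µM for 48 h. Cells fixed with TCA, stained with 0.4% SRB, absorbance read at 515 nm. Percentage growth calculated against untreated controls; controls held DMSO at the same dilution.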

SF-295 = test: Growth inhibition of human SF295 cells at 10 uM incubated for 48 hrs by sulforhodamine B assay relative to control; conditions: SF-295, 48 h, read-out: GI; procedure, shortened: as §2
SNB-75 = test: Growth inhibition of human SNB75 cells at 10 uM incubated for 48 hrs by sulforhodamine B assay relative to control; conditions: SNB-75, 48 h, read-out: GI; procedure, shortened: as §2
LOX IMVI = test: Growth inhibition of human LOXIMVI cells at 10 uM incubated for 48 hrs by sulforhodamine B assay relative to control; conditions: read-out: GI; procedure, shortened: as §1
M14 = test: Growth inhibition of human M14 cells at 10 uM incubated for 48 hrs by sulforhodamine B assay relative to control; conditions: M14, 48 h, read-out: GI; procedure, shortened: as §1
MDA-MB-435 = test: Growth inhibition of human MDA-MB-435 cells at 10 uM incubated for 48 hrs by sulforhodamine B assay relative to control; conditions: MDA-MB-435, 48 h, read-out: GI; procedure, shortened: as §1
SK-MEL-5 = test: Growth inhibition of human SK-MEL-5 cells at 10 uM incubated for 48 hrs by sulforhodamine B assay relative to control; conditions: SK-MEL-5, 48 h, read-out: GI; procedure, shortened: as §2
IGROV-1 = test: Growth inhibition of human IGROV1 cells at 10 uM incubated for 48 hrs by sulforhodamine B assay relative to control; conditions: IGROV-1, 48 h, read-out: GI; procedure, shortened: as §1
OVCAR-4 = test: Growth inhibition of human OVCAR4 cells at 10 uM incubated for 48 hrs by sulforhodamine B assay relative to control; conditions: OVCAR-4, 48 h, read-out: GI; procedure, shortened: as §1
OVCAR-5 = test: Growth inhibition of human OVCAR5 cells at 10 uM incubated for 48 hrs by sulforhodamine B assay relative to control; conditions: OVCAR-5, 48 h, read-out: GI; procedure, shortened: as §1
786-0 = test: Growth inhibition of human 786-0 cells at 10 uM incubated for 48 hrs by sulforhodamine B assay relative to control; conditions: 786-0, 48 h, read-out: GI; procedure, shortened: as §1
A498 = test: Growth inhibition of human A498 cells at 10 uM incubated for 48 hrs by sulforhodamine B assay relative to control; conditions: A498, 48 h, read-out: GI; procedure, shortened: as §1
RXF 393 = test: Growth inhibition of human RXF393 cells at 10 uM incubated for 48 hrs by sulforhodamine B assay relative to control; conditions: RXF 393, 48 h, read-out: GI; procedure, shortened: as §1
TK-10 = test: Growth inhibition of human TK10 cells at 10 uM incubated for 48 hrs by sulforhodamine B assay relative to control; conditions: TK-10, 48 h, read-out: GI; procedure, shortened: as §2
UO-31 = test: Growth inhibition of human UO31 cells at 10 uM incubated for 48 hrs by sulforhodamine B assay relative to control; conditions: UO-31, 48 h, read-out: GI; procedure, shortened: as §2
MCF7 = test: Growth inhibition of human MCF7 cells at 10 uM incubated for 48 hrs by sulforhodamine B assay relative to control; conditions: MCF7, 48 h, read-out: GI; procedure, shortened: as §1
Hs-578T = test: Growth inhibition of human Hs 578T cells at 10 uM incubated for 48 hrs by sulforhodamine B assay relative to control; conditions: read-out: GI; procedure, shortened: as §1

| SMILES | inhibition of growth at 10 µM (CCRF-CEM) | inhibition of growth at 10 µM (HL-60(TB)) | inhibition of growth at 10 µM (MOLT-4) | inhibition of growth at 10 µM (HOP-92) | inhibition of growth at 10 µM (NCI-H322M) | inhibition of growth at 10 µM (NCI-H460) | inhibition of growth at 10 µM (NCI-H522) | inhibition of growth at 10 µM (COLO 205) | inhibition of growth at 10 µM (HCC 2998) | inhibition of growth at 10 µM (HCT-116) | inhibition of growth at 10 µM (HCT-15) | inhibition of growth at 10 µM (HT-29) | inhibition of growth at 10 µM (KM12) | inhibition of growth at 10 µM (SF-268) | inhibition of growth at 10 µM (SF-295) | inhibition of growth at 10 µM (SNB-75) | inhibition of growth at 10 µM (LOX IMVI) | inhibition of growth at 10 µM (M14) | inhibition of growth at 10 µM (MDA-MB-435) | inhibition of growth at 10 µM (SK-MEL-5) | further results |
| --- | --- | --- | --- | --- | --- | --- | --- | --- | --- | --- | --- | --- | --- | --- | --- | --- | --- | --- | --- | --- | --- |
| CC(=O)C1=C(C)NC(SCc2nnc(-c3ccc(Cl)cc3)o2)=NC1c1ccc(Cl)cc1 (stereo not given) | 20.9% | 40.3% | 24.4% | 26.5% | 12% | < 10% | 20.9% | < 10% | < 10% | 25.8% | 11% | < 10% | < 10% | < 10% | < 10% | 28.1% | < 10% | < 10% | < 10% | < 10% | inhibition of growth at 10 µM (IGROV-1): 23.4%; inhibition of growth at 10 µM (OVCAR-4): < 10%; inhibition of growth at 10 µM (OVCAR-5): < 10%; inhibition of growth at 10 µM (786-0): 12.6%; inhibition of growth at 10 µM (A498): < 10%; inhibition of growth at 10 µM (RXF 393): < 10%; inhibition of growth at 10 µM (TK-10): 13.1%; inhibition of growth at 10 µM (UO-31): 43.6%; inhibition of growth at 10 µM (MCF7): 16.4%; inhibition of growth at 10 µM (Hs-578T): < 10% |
| CC(=O)C1=C(C)NC(SCc2nnc(-c3ccc(Cl)cc3)o2)=NC1c1ccc(F)cc1 (stereo not given) | < 10% | 11.5% | < 10% | < 10% | < 10% | < 10% | 15.6% | < 10% | < 10% | 13.1% | < 10% | < 10% | < 10% | < 10% | < 10% | 16.8% | < 10% | < 10% | < 10% | < 10% | inhibition of growth at 10 µM (IGROV-1): 15.4%; inhibition of growth at 10 µM (OVCAR-4): < 10%; inhibition of growth at 10 µM (OVCAR-5): < 10%; inhibition of growth at 10 µM (786-0): 16.4%; inhibition of growth at 10 µM (A498): < 10%; inhibition of growth at 10 µM (RXF 393): < 10%; inhibition of growth at 10 µM (TK-10): 14.6%; inhibition of growth at 10 µM (UO-31): 26.1%; inhibition of growth at 10 µM (MCF7): 10.6%; inhibition of growth at 10 µM (Hs-578T): < 10% |
